Experimental data: ChEMBL document CHEMBL1671829, “Activation of Neuropeptide FF Receptors by Kisspeptin Receptor Ligands” (ACS Med Chem Lett, 2011)
The source made the active and inactive calls. The calls are words filed in the database; no cut-off is given here.

What was measured:
[1] = target: T1, Neuropeptide FF receptor 2 (Homo sapiens, UniProt Q9Y5X5); assay: Displacement of (D-[125I]Tyr1, MePhe3)-NPFF from NPFFR2 after 2 hrs
How it was run: (§1)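 Dose–response inhibition of (d-[125I]Tyr1, MePhe3)-NPFF binding to NPFFR1 or NPFFR2. IC50 is the concentration giving 50% inhibition of radioligand binding, taken from dose–response curves built from triplicate data points.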

[2] = target: T2, Neuropeptide FF receptor 1 (Homo sapiens, UniProt Q9GZQ6); assay: Displacement of (D-[125I]Tyr1, MePhe3)-NPFF from NPFFR1 after 2 hrs; how it was run: as §1
T2 sequence (Q9GZQ6 whole entry): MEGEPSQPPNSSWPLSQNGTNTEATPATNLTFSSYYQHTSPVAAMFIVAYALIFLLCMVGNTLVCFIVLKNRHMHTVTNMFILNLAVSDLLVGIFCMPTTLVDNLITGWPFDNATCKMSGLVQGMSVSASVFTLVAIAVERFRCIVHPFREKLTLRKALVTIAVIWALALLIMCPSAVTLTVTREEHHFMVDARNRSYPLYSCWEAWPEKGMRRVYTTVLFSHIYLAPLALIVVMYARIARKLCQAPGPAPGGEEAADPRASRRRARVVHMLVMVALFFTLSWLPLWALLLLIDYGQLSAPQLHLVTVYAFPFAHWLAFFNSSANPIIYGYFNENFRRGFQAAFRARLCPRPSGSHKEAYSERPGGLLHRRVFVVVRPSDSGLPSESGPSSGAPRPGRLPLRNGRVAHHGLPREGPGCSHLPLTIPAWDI

[3] = target: T3, KiSS-1 receptor (Homo sapiens, UniProt Q969F8); assay: Displacement of [125I]kisspeptin-15 from GPR54
T3 sequence (Q969F8 whole entry): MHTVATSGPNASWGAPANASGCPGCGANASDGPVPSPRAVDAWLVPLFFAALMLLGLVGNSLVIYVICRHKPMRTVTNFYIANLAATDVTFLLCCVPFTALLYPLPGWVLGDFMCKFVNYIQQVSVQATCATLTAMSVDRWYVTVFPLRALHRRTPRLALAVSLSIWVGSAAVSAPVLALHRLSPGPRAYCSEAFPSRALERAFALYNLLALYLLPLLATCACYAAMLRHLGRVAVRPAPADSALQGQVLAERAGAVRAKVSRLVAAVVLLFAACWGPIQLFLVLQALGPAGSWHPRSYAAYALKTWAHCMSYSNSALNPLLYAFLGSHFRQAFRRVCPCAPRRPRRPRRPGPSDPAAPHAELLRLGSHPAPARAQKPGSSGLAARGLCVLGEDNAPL

[4] = target: T1, Neuropeptide FF receptor 2; assay: Agonist activity at NPFFR2 expressed in CHO cells assessed as inhibition of forskolin-induced cAMP accumulation at up to 100 uM after 30 mins
[5] = tested on: Rattus norvegicus; assay: Increase of luteinizing hormone level in Wistar-imamichi rat plasma at 0.25 nmol, administered intracerebroventricularly in preoptic area after 3 hrs measured every 6 mins by double-antibody radioimmunoassay; type: functional, organism-based
How it was run: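 Male rats given 0.25 nmol peptide into the preoptic area. Blood sampled every 6 min over 3 h; plasma LH expressed as area under the curve. Mean ± SEM of five or more experiments.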

[6] = target: T2, Neuropeptide FF receptor 1; assay: Agonist activity at NPFFR1 expressed in CHO cells assessed as inhibition of forskolin-induced cAMP accumulation at up to 100 uM after 30 mins
[7] = species: Rattus norvegicus; assay: Increase of GnRH release in Wistar-imamichi rat median eminence at 0.1 uM after 30 mins by double-antibody radioimmunoassay; type: functional
How it was run: (§2)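 Rat median eminence incubated in vitro with peptide. Released GnRH quantified by double-antibody radioimmunoassay with [125I]-labeled GnRH; mean ± SEM of triplicate or more experiments.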

[8] = target: T2, Neuropeptide FF receptor 1; assay: Agonist activity at NPFFR1 expressed in HEK293T cells co-expressing Gqi5 assessed as increase of intracellular calcium mobilization at 0.24 uM after 1 hr; type: functional, cell-based; conditions: HEK-293T
[9] = species: Rattus norvegicus; assay: Increase of GnRH release in Wistar-imamichi rat median eminence at 1 uM after 30 mins by double-antibody radioimmunoassay; type: functional; how it was run: as §2
[10] = target: T4, Galanin receptor type 3 (Homo sapiens) (UniProt O60755); assay: Displacement of [125I]-Tyr9-galanin from GalR3 at 10 uM after 1 hr
T4 sequence (whole entry): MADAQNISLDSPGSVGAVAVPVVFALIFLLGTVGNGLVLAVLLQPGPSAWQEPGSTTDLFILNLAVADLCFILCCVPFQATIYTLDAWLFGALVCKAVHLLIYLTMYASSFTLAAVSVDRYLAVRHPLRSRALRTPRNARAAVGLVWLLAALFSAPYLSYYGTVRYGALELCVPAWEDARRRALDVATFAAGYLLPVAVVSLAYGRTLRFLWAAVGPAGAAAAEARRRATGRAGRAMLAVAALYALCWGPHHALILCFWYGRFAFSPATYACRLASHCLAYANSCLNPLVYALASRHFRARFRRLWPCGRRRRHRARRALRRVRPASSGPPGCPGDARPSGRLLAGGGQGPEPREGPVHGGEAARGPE
How it was run: (§3)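 Single-point radioligand binding inhibition on receptor membrane preparations, test peptide at 10 μM. Radioligands are [125I]Tyr9-galanin for GALR1–3, [125I]-prolactin-releasing peptide-20 for PrRPR, and (d-[125I]Tyr1, MePhe3)-NPFF for NPFFR1 and NPFFR2. Read-out is % inhibition of specific binding, mean of duplicate analyses.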

[11] = target: T1, Neuropeptide FF receptor 2; assay: Displacement of (D-[125I]Tyr1, MePhe3)-NPFF from NPFFR2 at 10 uM after 2 hrs; how it was run: as §3
[12] = target: T2, Neuropeptide FF receptor 1; assay: Displacement of (D-[125I]Tyr1, MePhe3)-NPFF from NPFFR1 at 10 uM after 2 hrs; how it was run: as §3
[13] = target: T2, Neuropeptide FF receptor 1; assay: Agonist activity at NPFFR1 expressed in HEK293T cells co-expressing Gqi5 assessed as increase of intracellular calcium mobilization after 1 hr; type: functional, cell-based; conditions: HEK-293T
[14] = target: T5, Galanin receptor type 1 (Homo sapiens) (UniProt P47211); assay: Displacement of [125I]-Tyr9-galanin from GalR1 at 10 uM after 1 hr; how it was run: as §3
T5 sequence (whole entry): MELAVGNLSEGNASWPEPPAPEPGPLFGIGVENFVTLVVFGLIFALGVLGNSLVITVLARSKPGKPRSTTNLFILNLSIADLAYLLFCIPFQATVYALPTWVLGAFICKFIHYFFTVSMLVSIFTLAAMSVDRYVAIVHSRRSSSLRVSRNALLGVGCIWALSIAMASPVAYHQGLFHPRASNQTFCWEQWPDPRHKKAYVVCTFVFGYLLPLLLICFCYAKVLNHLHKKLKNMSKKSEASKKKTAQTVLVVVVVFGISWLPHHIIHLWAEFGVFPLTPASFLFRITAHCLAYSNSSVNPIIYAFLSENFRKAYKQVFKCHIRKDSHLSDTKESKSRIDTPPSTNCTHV

[15] = target: T1, Neuropeptide FF receptor 2; assay: Agonist activity at NPFFR2 expressed in HEK293T cells co-expressing Gqi5 assessed as increase of intracellular calcium mobilization after 1 hr; type: functional, cell-based; conditions: HEK-293T
[16] = target: T6, Galanin receptor type 2 (Homo sapiens) (UniProt O43603); assay: Displacement of [125I]-Tyr9-galanin from GalR2 at 10 uM after 1 hr; how it was run: as §3
T6 sequence (whole entry): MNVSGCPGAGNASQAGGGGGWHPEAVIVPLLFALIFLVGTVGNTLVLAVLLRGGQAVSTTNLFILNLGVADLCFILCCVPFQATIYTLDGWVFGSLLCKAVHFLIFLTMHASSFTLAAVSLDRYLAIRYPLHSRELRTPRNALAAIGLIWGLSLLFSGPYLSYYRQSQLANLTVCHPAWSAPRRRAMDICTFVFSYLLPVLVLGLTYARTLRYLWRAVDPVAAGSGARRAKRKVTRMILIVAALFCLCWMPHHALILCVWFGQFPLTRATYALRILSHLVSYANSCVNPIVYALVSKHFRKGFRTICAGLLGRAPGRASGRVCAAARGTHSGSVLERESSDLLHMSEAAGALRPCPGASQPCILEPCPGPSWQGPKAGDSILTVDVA

[17] = target: T7, Prolactin-releasing peptide receptor (Homo sapiens) (UniProt P49683); assay: Displacement of [125I]-prolactin releasing peptide-20 from PrRPR at 10 uM after 30 mins; how it was run: as §3
T7 sequence (whole entry): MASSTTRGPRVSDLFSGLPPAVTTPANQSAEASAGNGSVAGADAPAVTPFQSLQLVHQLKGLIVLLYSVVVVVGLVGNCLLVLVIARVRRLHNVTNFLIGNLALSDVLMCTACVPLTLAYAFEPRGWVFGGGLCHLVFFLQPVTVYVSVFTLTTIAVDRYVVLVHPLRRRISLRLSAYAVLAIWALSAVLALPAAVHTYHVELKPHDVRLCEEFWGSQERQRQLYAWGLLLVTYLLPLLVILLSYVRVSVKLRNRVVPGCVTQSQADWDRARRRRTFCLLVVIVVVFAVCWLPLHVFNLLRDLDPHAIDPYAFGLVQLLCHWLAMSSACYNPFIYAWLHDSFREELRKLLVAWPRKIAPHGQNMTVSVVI

[18] = target: T3, KiSS-1 receptor; assay: Agonist activity at GPR54 expressed in CHO cells assessed as increase of intracellular calcium mobilization at 10 uM after 1 hr; type: functional, cell-based

T1 sequence (Q9Y5X5 whole entry): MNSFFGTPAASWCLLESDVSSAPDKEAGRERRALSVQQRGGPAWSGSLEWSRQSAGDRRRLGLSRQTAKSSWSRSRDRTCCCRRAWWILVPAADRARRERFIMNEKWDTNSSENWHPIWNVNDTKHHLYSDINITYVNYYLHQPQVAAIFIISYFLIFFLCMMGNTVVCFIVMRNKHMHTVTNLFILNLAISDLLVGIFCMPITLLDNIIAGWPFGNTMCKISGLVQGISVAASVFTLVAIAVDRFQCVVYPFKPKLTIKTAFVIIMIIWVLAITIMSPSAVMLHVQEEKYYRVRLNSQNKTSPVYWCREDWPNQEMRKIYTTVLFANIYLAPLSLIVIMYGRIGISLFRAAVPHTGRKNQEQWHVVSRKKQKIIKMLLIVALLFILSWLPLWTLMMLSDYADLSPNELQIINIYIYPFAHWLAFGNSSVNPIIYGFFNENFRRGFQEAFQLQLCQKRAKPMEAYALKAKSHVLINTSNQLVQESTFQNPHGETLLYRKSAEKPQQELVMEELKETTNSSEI

Compound | IC50 [1] [nM] | IC50 [2] [nM] | IC50 [3] [nM] | inhibition [4] | Activity [5] | inhibition [6] | Activity [8] [%] | further results
H-SLAAPQRF-OH | 0.79 | 1.9 | > 30000 |  |  |  |  | 
CC(C)C[C@H](NC(=O)CNC(=O)[C@H](Cc1ccccc1)NC(=O)[C@H](CO)NC(=O)[C@H](CC(N)=O)NC(=O)[C@H](Cc1c[nH]c2ccccc12)NC(=O)[C@H](CC(N)=O)NC(=O)[C@@H](N)Cc1ccc(O)cc1)C(=O)N[C@@H](CCCNC(=N)N)C(=O)N[C@@H](Cc1ccccc1)C(N)=O [KISSPEPTIN-10] | 76 | 4.7 |  | Active | Active | Active | 86 | Activity [7]: Active
NC(=O)[C@H](Cc1ccccc1)NC(=O)[C@H](CCCN=C(N)N)NC(=O)C12CC3CC(CC(C3)C1)C2 |  |  | 830 |  |  |  |  | 
CC(C)C[C@H](NC(=O)CNC(=O)[C@H](Cc1ccccc1)NC(=O)c1ccc(F)cc1)C(=O)N[C@@H](CCCNC(=N)N)C(=O)N[C@@H](Cc1c[nH]c2ccccc12)C(N)=O |  |  |  | Active | Active | Active | 49 | Activity [9]: Active; Activity [10]: inactive; Activity [11]: 90.7%; Activity [12]: 99.4%; Activity [13]: Dose-dependent effect; Activity [14]: inactive; Activity [15]: Dose-dependent effect; Activity [16]: inactive; Activity [17]: 21.1%
CC(C)C[C@H](NC(=O)CNC(=O)[C@H](Cc1ccccc1)NC(=O)c1ccc(F)cc1)C(=O)N[C@@H](CCCN=C(N)N)C(=O)N[C@@H](Cc1c[nH]c2ccccc12)C(N)=O | 1800 | 160 |  |  |  |  |  | 
CC(C)C[C@H](/C=C/CNC(=O)[C@H](Cc1ccccc1)NC(=O)c1ccc(F)cc1)C(=O)N[C@@H](CCCNC(=N)N)C(=O)N[C@@H](Cc1c[nH]c2ccccc12)C(N)=O |  |  |  | Active | Active | Active | 52 | Activity [9]: Active; Activity [10]: inactive; Activity [11]: 95.7%; Activity [12]: 88.3%; Activity [13]: Dose-dependent effect; Activity [14]: inactive; Activity [15]: Dose-dependent effect; Activity [16]: inactive; Activity [17]: 16.1%
CC(C)C[C@H](/C=C/CNC(=O)[C@H](Cc1ccccc1)NC(=O)c1ccc(F)cc1)C(=O)N[C@@H](CCCN=C(N)N)C(=O)N[C@@H](Cc1c[nH]c2ccccc12)C(N)=O | 2400 | 640 |  |  |  |  |  | 
N=C(N)NCCC[C@H](NC(=O)C12CC3CC(CC(C3)C1)C2)C(=O)N[C@@H](Cc1ccccc1)C(N)=O |  |  |  |  |  |  |  | Activity [18]: inactive
CN(C)c1cccc2c(S(=O)(=O)N3CCC[C@H]3C(=O)N[C@@H](CCC(N)=O)C(=O)N[C@@H](CCCNC(=N)N)C(=O)N[C@@H](Cc3ccccc3)C(N)=O)cccc12 |  |  | 16000 |  |  |  |  | Activity [18]: inactive
